Measurements from ChEMBL document CHEMBL1629582, “Novel nucleotide human immunodeficiency virus reverse transcriptase inhibitor GS-9148 with a low nephrotoxic potential: characterization of renal transport and accumulation” (Antimicrob Agents Chemother, 2009).

Experiments:
[1] = AUC (0 to 24 hrs) in dog at 3 mg/kg, po; type: ADME, organism-based, Canis lupus familiaris; design: time < 24 hr, dose 3 mg/kg, route oral; conditions: plasma
[2] = Cellular uptake in human HEK293T cells expressing MRP4 efflux transporter assessed as accumulation of GS-9148 metabolite at 5 uM by liquid scintillation counting relative to control; type: ADME, cell-based; conditions: hek-293t
[3] = Cellular uptake in BHK21 cells expressing hOAT3 at 10 uM by liquid scintillation counting relative to control; type: ADME, cell-based, Mesocricetus auratus; conditions: hamster, bhk-21, 10 µM
Summary of the method: (§1)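 Radiolabeled nucleotide at 10 μM was incubated at 37°C in Waymouth buffer pH 7.2 with transporter-expressing cells (CHO-hOAT1 or BHK-hOAT3) and matching empty-vector control cells, with or without 500 μM probenecid. Uptake was sampled at several time points, with longer times for hOAT3. Washed cells were lysed in Triton X-100 and counted by scintillation. Two independent experiments in duplicate, mean ± SD; two-tailed paired t test.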

[4] = Cellular uptake in human HEK293T cells expressing MRP4 efflux transporter at 5 uM by liquid scintillation counting relative to control; conditions: hek-293t
[5] = test system: CHO; experiment: Cellular uptake in CHO cells expressing hOAT1 at 10 uM by liquid scintillation counting relative to control; type: ADME, cell-based, Cricetulus griseus; conditions: chinese hamster; summary of the method: as §1
[6] = Renal clearance in dog urine at 3 mg/kg, po; type: ADME, organism-based, Canis lupus familiaris; design: dose 3 mg/kg, route oral; conditions: read-out: CL_renal (converted)
Summary of the method: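 Fasted dogs were given 3.0 mg/kg [14C]prodrug (10 μCi/kg) in 50 mM citrate pH 2.2 by oral gavage. Urine was collected on dry ice over 0–8 and 8–24 h and counted by scintillation. Parent nucleotide in pooled 0–24 h urine was measured by radio-HPLC on a C18 column with an ammonium formate/acetonitrile gradient. Renal clearance = 24-h urinary amount / 24-h plasma exposure / body weight; three dogs.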

[7] = Percent of urinary material present as GS-9148 in dog urine at 3 mg/kg, po
[8] = Drug level in dog kidney at 3 mg/kg, po after 24 hrs by liquid scintillation counting; type: ADME, organism-based, Canis lupus familiaris; design: dose 3 mg/kg, route oral; conditions: in vivo
Summary of the method: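 Three fasted dogs were given 3.0 mg/kg [14C]prodrug (10 μCi/kg) orally in 50 mM citrate pH 2.2. Kidneys were excised at 24 h, rinsed, blotted and weighed, then combusted and counted by scintillation. Values are μg equivalents per gram tissue, mean ± SD of three dogs.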

[9] = Cellular uptake in human HEK293T cells expressing MRP4 efflux transporter at 5 uM by liquid scintillation counting in presence of 30 uM efflux inhibitor MK-571 relative to control; conditions: hek-293t
[10] = test system: CHO; experiment: Cellular uptake in CHO cells expressing hOAT1 at 10 uM by liquid scintillation counting in presence of 500 uM of probenecid relative to control; type: ADME, cell-based, Cricetulus griseus; conditions: chinese hamster; summary of the method: as §1
[11] = test system: OAT1; experiment: Cytotoxicity against CHO cells expressing hOAT1 after 120 hrs by Cell-Titer Glo assay; type: ADME, cell-based, Cricetulus griseus; conditions: chinese hamster
Summary of the method: (§2)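 CHO cells carrying hOAT1 or empty vector were seeded in parallel at 3 × 10³/well. After 24 h, serial drug dilutions were added in triplicate and incubated 120 h. Viability was read by luminescence relative to untreated wells. CC50 was taken by nonlinear regression from two independent experiments, mean ± SD.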

[12] = Cellular uptake in BHK21 cells expressing hOAT3 at 10 uM by liquid scintillation counting in presence of 500 uM of probenecid relative to control; type: ADME, cell-based, Mesocricetus auratus; conditions: hamster, bhk-21, 10 µM; summary of the method: as §1
[13] = Cytotoxicity against CHO cells after 120 hrs by Cell-Titer Glo assay; type: cell-based, Cricetulus griseus; conditions: chinese hamster; summary of the method: as §2
[14] = molecular target: T1, Solute carrier family 22 member 6 (Homo sapiens, UniProt Q4U2R8); experiment: Activity of human OAT1 transfected in CHO cells measured per 10^6 cells; type: cell-based
T1 sequence (Q4U2R8 whole entry): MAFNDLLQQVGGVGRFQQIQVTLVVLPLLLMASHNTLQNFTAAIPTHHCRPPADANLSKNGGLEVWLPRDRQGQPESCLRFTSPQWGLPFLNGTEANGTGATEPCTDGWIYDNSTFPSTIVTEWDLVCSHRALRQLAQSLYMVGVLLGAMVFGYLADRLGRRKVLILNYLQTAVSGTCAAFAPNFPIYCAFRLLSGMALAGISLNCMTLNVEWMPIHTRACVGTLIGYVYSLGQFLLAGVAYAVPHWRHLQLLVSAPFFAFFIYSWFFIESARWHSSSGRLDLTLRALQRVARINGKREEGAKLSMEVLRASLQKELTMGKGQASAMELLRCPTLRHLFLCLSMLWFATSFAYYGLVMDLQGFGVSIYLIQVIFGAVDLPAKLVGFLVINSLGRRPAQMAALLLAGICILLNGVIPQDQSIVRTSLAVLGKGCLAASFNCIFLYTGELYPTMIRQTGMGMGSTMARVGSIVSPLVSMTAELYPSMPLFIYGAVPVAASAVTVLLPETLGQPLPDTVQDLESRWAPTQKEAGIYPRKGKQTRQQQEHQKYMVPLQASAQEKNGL
Summary of the method: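 Radiolabelled substrate at various concentrations incubated 20 min at 37°C with CHO cells stably expressing hOAT1 in Waymouth buffer (pH 7.2). Cells washed in ice-cold PBS, lysed in 0.3% Triton X-100, uptake read by scintillation counting. Km and Vmax fitted by Michaelis-Menten. Two independent experiments in duplicate, mean ± SD.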

[15] = molecular target: T2, OAT1 (SLC22A6) (Homo sapiens, UniProt Q4U2R8); experiment: (§3) Activity of human OAT1 transfected in CHO cells; type: cell-based
T2 sequence (Q4U2R8 whole entry): T1 sequence (Q4U2R8 whole entry)
Summary of the method: (§4)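 CHO cells stably transfected with human OAT1, with empty-vector CHO cells run in parallel, seeded 48 h ahead. Radiolabeled substrate was given at a range of concentrations for 20 min at 37°C in Waymouth buffer pH 7.2. Cells were washed in ice-cold PBS, lysed in Triton X-100 and counted by scintillation. Km and Vmax came from Michaelis-Menten fitting; two independent experiments in duplicate, mean ± SD.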

[16] = Drug uptake in human kidney cortex at 5 uM by liquid scintillation counting in presence of 500 uM of probenecid; type: ADME, tissue-based
[17] = substrate: C[C@H](Cn1cnc2c(N)ncnc21)OCP(=O)(O)O; experiment: (§5) Activity of human OAT3 transfected in BHK-21 cells; type: cell-based
Summary of the method: (§6)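 BHK-21 cells stably transfected with human OAT3 (the clone with highest probenecid-sensitive uptake), with empty-vector BHK cells in parallel, seeded on fibronectin 24 h ahead. Radiolabeled substrate was given at a range of concentrations for 120 min at 37°C in Waymouth buffer pH 7.2. Lysates were counted by scintillation. Km and Vmax came from Michaelis-Menten fitting; two independent experiments in duplicate.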

[18] = substrate: Nc1ncnc2c1ncn2CCOCP(=O)(O)O; experiment: as §5; type: cell-based; summary of the method: as §6
[19] = substrate: Nc1ncnc2c1ncn2[C@@H]1O[C@H](OCP(=O)(O)O)C=C1F; experiment: as §5; type: cell-based; summary of the method: as §6
[20] = substrate: Nc1ncnc2c1ncn2[C@@H]1O[C@H](OCP(=O)(O)O)C=C1F; experiment: as §3; type: cell-based; summary of the method: as §4

Nc1ncnc2c1ncn2[C@@H]1O[C@H](OCP(=O)(O)O)C=C1F [GS-9148]
AUC(0-t) at 24 h [1]: 4.9 µM·h | Drug uptake [2]: Active | Drug uptake [3]: Active | Drug uptake [4]: Not Active | Drug uptake [5]: Active | CL renal [6]: 7.83 mL/min/kg | percent of urinary material as GS-9148 [7]: 84% | Drug uptake [8]: 2.49 µg/g | Drug uptake [9]: Active | Drug uptake [10]: Not Active | CC50 at 120 h [11]: 435 µM | Drug uptake [12]: Not Active

Nc1ccn(C[C@@H](CO)OCP(=O)(O)O)c(=O)n1.O.O [CIDOFOVIR]
CC50 at 120 h [13]: 520 µM | Vmax [14]: 103 pmol/min | CC50 at 120 h [11]: 3 µM

C[C@H](Cn1cnc2c(N)ncnc21)OCP(=O)(O)O [TENOFOVIR ANHYDROUS]
Km [15]: 33.8 µM | Vmax [14]: 110 pmol/min

Nc1ncnc2c1ncn2CCOCP(=O)(O)O [ADEFOVIR]
CC50 at 120 h [13]: ≥ 2000 µM | Vmax [14]: 46 pmol/min | Drug uptake [16]: Active

B1: Organic anion transporter 3 (Homo sapiens) (protein)
chain: MTFSEILDRVGSMGHFQFLHVAILGLPILNMANHNLLQIFTAATPVHHCRPPHNASTGPWVLPMGPNGKPERCLRFVHPPNASLPNDTQRAMEPCLDGWVYNSTKDSIVTEWDLVCNSNKLKEMAQSIFMAGILIGGLVLGDLSDRFGRRPILTCSYLLLAASGSGAAFSPTFPIYMVFRFLCGFGISGITLSTVILNVEWVPTRMRAIMSTALGYCYTFGQFILPGLAYAIPQWRWLQLTVSIPFFVFFLSSWWTPESIRWLVLSGKSSKALKILRRVAVFNGKKEEGERLSLEELKLNLQKEISLAKAKYTASDLFRIPMLRRMTFCLSLAWFATGFAYYSLAMGVEEFGVNLYILQIIFGGVDVPAKFITILSLSYLGRHTTQAAALLLAGGAILALTFVPLDLQTVRTVLAVFGKGCLSSSFSCLFLYTSELYPTVIRQTGMGVSNLWTRVGSMVSPLVKITGEVQPFIPNIIYGITALLGGSAALFLPETLNQPLPETIEDLENWSLRAKKPKQEPEVEKASQRIPLQPHGPGLGSS
Km [17]: 770 µM | Vmax [17]: 2.87e-05 µmol/min | Km [18]: 1220 µM | Vmax [18]: 0.000131 µmol/min | Km [19]: 1220 µM | Vmax [19]: 1.95e-05 µmol/min

B2: Solute carrier family 22 member 6 (Homo sapiens) (protein)
chain: T1 sequence (Q4U2R8 whole entry)
Km [20]: 259 µM | Vmax [20]: 7.8e-06 µmol/min
